Assay results published in ChEMBL document CHEMBL1149184, “Development of a new type of allosteric modulator of muscarinic receptors: hybrids of the antagonist AF-DX 384 and the hexamethonio derivative W84” (J Med Chem, 2004).

Key:
[1] = system: Muscarinic acetylcholine receptor M2 (Cavia porcellus); experiment: Emax dissociation towards Muscarinic acetylcholine receptor M2 in guinea pig using [3H]AF-DX 384 as a radioligand
[2] = system: Muscarinic acetylcholine receptor M2 (Cavia porcellus); experiment: Palpha towards Muscarinic acetylcholine receptor M2 in guinea pig using [3H]-AF-DX 384 as a radioligand
[3] = system: Muscarinic acetylcholine receptor M2 (Cavia porcellus); experiment: Binding affinity towards Muscarinic acetylcholine receptor M2 in guinea pig using [3H]-NMS as a radioligand
[4] = system: Muscarinic acetylcholine receptor M2 (Cavia porcellus); experiment: Binding affinity towards Muscarinic acetylcholine receptor M2 in guinea pig using [3H]-AF-DX 384 as a radioligand
[5] = system: Muscarinic acetylcholine receptor M2 (Cavia porcellus); experiment: Palpha towards Muscarinic acetylcholine receptor M2 in guinea pig using [3H]NMS as a radioligand
[6] = system: Muscarinic acetylcholine receptor M2 (Cavia porcellus); experiment: Half-maximal reduction towards Muscarinic acetylcholine receptor M2 in guinea pig using [3H]NMS as a radioligand
[7] = system: Muscarinic acetylcholine receptor M2 (Cavia porcellus); experiment: Half-maximally reduction towards muscarinic 2 receptor in guinea pig using [3H]-AF-DX 384 as a radioligand
[8] = system: Muscarinic acetylcholine receptor M2 (Cavia porcellus); experiment: Emax dissociation towards Muscarinic acetylcholine receptor M2 in guinea pig using [3H]NMS as a radioligand
[9] = target: T1, Muscarinic acetylcholine receptor M2 (Sus scrofa) (UniProt P06199); experiment: Palpha towards Muscarinic acetylcholine receptor M2 in porcine heart using [3H]NMS as a radioligand
T1 sequence (whole entry): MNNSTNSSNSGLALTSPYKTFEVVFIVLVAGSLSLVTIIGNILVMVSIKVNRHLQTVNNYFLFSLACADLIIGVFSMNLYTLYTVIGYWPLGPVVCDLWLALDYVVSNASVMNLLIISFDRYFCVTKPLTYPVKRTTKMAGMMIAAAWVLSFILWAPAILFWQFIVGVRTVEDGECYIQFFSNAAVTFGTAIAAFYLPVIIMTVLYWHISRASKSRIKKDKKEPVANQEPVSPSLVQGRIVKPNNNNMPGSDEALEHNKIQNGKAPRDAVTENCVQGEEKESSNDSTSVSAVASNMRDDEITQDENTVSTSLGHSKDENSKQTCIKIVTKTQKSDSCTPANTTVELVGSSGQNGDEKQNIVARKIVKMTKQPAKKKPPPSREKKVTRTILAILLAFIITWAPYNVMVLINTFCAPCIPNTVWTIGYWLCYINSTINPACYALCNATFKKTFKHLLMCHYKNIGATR
How it was run: (§1)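 Porcine heart membranes with 0.2 nM [3H]NMS at 37 °C in 3 mM MgHPO4 / 50 mM Tris-HCl, pH 7.3, and varying test-compound concentrations. Incubation was 120–360 min to reach equilibrium. Nonspecific binding was taken with 1 μM atropine. Bound label was filtered and counted. Curves were fitted to the ternary complex model of allosteric interaction. Three to four independent experiments.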

[10] = target: T1, Muscarinic acetylcholine receptor M2 (Sus scrofa); experiment: Emax dissociation towards Muscarinic acetylcholine receptor M2 in porcine heart using [3H]NMS as a radioligand
How it was run: (§2)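 Dissociation assay at 37 °C on porcine cardiac membranes in Mg/Tris buffer, pH 7.3. Membranes were preincubated 30 min with 0.2 nM [3H]NMS, then dissociation was started with 1 μM atropine ± test compound and tracked for 120 min. Apparent dissociation rate constants k-1 against log concentration were fitted with a four-parameter logistic curve.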

[11] = target: T1, Muscarinic acetylcholine receptor M2 (Sus scrofa); experiment: Binding affinity towards Muscarinic acetylcholine receptor M2 in porcine heart using [3H]NMS as a radioligand
How it was run: as §1

[12] = target: T1, Muscarinic acetylcholine receptor M2 (Sus scrofa); experiment: Half-maximal reduction towards Muscarinic acetylcholine receptor M2 in porcine heart using [3H]NMS as a radioligand
How it was run: as §2

Compound | Emax,diss [1] [%] | Palpha [2] | pKA [3] | pKA [4] | Palpha [5] | pEC0.5,diss [6] | pEC0.5,diss [7] | Emax,diss [8] [%] | Palpha [9] | Emax,diss [10] [%] | pKA [11] | pEC0.5,diss [12]
C[N+](C)(C)CCCN1C(=O)c2ccccc2C1=O | 25 | < -2 | 3.95 | 4.51 | -1.21 | 3.21 | 3 | 100 | – | – | – | –
CCCN(CCCN1C(=O)c2ccccc2C1=O)CC1CCCCN1CCNC(=O)N1c2ccccc2C(=O)Nc2cccnc21 (stereo not given) | – | – | – | – | – | – | – | – | 1.07 | 100 | 5.89 | 6.87
CCCCCC[N+](C)(C)CCCN1C(=O)c2ccccc2C1=O | 82 | -1.35 | 5.08 | 5.8 | -1.55 | 4.06 | 4.11 | 100 | – | – | – | –
CC[N+](C)(C)CCCN1C(=O)c2ccccc2C1=O | 34 | < -2 | 4.12 | 4.44 | -1.03 | 3.35 | 3.33 | 100 | – | – | – | –
CCCN(CCC)CC1CCCCN1CCNC(=O)N1c2ccccc2C(=O)Nc2cccnc21 (stereo not given) | – | – | – | – | – | – | – | – | < -2 | 100 | 8.14 | 4.65
CCCN(CCCCCCN1C(=O)c2ccccc2C1=O)CC1CCCCN1CCNC(=O)N1c2ccccc2C(=O)Nc2cccnc21 (stereo not given) | – | – | – | – | – | – | – | – | 0.05 | 100 | 6.71 | 6.75
C[N+](C)(CCCCCC[N+](C)(C)CCCN1C(=O)c2ccccc2C1=O)CCCN1C(=O)CCC1=O | 68 | -1.56 | 5.24 | 5.93 | -0.49 | 4.82 | 3.67 | 100 | – | – | – | –
CCCN(CCCN1C(=O)CCC1=O)CC1CCCCN1CCNC(=O)N1c2ccccc2C(=O)Nc2cccnc21 (stereo not given) | – | – | – | – | – | – | – | – | -1.8 | 76 | 8.01 | 4.95
CCC[N+](C)(C)CCCN1C(=O)c2ccccc2C1=O | 73 | < -2 | 3.55 | 4.1 | -0.78 | 3.76 | 2.98 | 90 | – | – | – | –
CCCN(CCCCCC[N+](C)(C)CCCN1C(=O)c2ccccc2C1=O)CC1CCCCN1CCNC(=O)N1c2ccccc2C(=O)Nc2cccnc21 (stereo not given) | – | – | – | – | – | – | – | – | -0.58 | 100 | 6.83 | 6.78
